These results are taken from ChEMBL document CHEMBL3425409, “General role of the amino and methylsulfamoyl groups in selective cyclooxygenase(COX)-1 inhibition by 1,4-diaryl-1,2,3-triazoles and validation of a predictive pharmacometric PLS model” (Eur J Med Chem, 2015).

Activity calls are given as the source filed them. The calls are words filed in the database; no cut-off is given here.

The target of series [1] is T1, Prostaglandin G/H synthase 2 (Ovis aries, UniProt P79208).
T1 sequence (P79208 whole entry): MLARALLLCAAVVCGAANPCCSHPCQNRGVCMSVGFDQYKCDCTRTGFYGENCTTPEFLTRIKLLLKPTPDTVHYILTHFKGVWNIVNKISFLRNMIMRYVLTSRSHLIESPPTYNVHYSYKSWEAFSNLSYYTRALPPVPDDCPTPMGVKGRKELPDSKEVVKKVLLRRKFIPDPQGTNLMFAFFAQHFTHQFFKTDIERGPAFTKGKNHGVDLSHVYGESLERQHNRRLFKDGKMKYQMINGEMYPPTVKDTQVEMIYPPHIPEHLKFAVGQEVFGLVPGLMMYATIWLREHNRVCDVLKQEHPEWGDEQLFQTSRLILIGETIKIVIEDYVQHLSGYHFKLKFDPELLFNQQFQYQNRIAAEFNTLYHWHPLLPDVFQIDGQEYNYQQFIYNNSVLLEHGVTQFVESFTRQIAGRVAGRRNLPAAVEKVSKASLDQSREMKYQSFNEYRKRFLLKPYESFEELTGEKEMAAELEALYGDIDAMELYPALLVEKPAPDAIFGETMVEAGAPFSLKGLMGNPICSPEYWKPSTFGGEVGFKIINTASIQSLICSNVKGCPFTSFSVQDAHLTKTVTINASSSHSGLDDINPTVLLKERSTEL
The series is described as follows: Inhibition of ovine COX-2 assessed as inhibition of PGH2 production using arachidonic acid as substrate by TMPD oxidation based colorimetric assay.

The target in series [2] is T2, Prostaglandin G/H synthase 1 (Ovis aries) (UniProt P05979).
T2 sequence (whole entry): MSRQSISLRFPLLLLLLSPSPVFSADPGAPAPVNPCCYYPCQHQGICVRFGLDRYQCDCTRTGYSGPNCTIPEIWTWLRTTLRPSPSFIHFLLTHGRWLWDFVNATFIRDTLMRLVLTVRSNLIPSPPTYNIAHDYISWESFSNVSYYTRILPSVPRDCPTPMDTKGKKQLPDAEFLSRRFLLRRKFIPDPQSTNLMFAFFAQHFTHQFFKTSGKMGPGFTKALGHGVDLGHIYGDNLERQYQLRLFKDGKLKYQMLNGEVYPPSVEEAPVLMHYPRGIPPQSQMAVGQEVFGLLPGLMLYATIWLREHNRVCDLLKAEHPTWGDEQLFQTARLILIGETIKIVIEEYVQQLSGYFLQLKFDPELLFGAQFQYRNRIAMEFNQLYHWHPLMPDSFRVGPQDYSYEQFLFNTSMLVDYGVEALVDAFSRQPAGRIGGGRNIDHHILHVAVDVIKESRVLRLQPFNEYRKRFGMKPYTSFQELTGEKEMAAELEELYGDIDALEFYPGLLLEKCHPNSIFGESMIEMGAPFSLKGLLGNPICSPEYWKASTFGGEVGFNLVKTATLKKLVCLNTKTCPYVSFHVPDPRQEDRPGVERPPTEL
As to the kind of experiment: Inhibition of ovine COX-1 assessed as inhibition of PGH2 production using arachidonic acid as substrate at 50 uM by TMPD oxidation based colorimetric assay. In a few lines:
(§1)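 Ovine COX-1 and COX-2 tested with a commercial colorimetric COX inhibitor screening kit, run per the manufacturer's protocol. The kit reads the enzyme's peroxidase activity. Compounds screened as percent inhibition at a single 50 µM concentration.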

The target of series [3] is T3, Prostaglandin G/H synthase 2 (Ovis aries) (UniProt P79208).
T3 sequence (whole entry): T1 sequence (P79208 whole entry)
The series is described as follows: Inhibition of ovine COX-2 assessed as inhibition of PGH2 production using arachidonic acid as substrate at 50 uM by TMPD oxidation based colorimetric assay. In a few lines:
as §1

The subject of the next series is SK-OV-3. The series is described as follows: Antiproliferative activity against human SKOV3 cells assessed as cell growth inhibition after 48 hrs by MTT assay. Type of series: cell-based. The settings on record: sk-ov-3, 48 h. The gist of the method: (§2)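 MTT read-out of growth after 48 h. After the drug incubation, MTT was added at 0.5 mg/mL for 3 h at 37 °C. Supernatant was removed, formazan dissolved in DMSO, and absorbance read.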
For orientation: Tetrazolium dyes change colour on reduction, which living cells bring about.

In another series the test system is MCF7. As to the kind of experiment: Antiproliferative activity against human MCF7 cells assessed as cell growth inhibition after 48 hrs by MTT assay. The settings on record: mcf7, 48 h. Type of series: cell-based. The gist of the method: as §2
For series [4], the target named is T4, Prostaglandin G/H synthase 2 (Homo sapiens, UniProt P35354).
T4 sequence (P35354 whole entry): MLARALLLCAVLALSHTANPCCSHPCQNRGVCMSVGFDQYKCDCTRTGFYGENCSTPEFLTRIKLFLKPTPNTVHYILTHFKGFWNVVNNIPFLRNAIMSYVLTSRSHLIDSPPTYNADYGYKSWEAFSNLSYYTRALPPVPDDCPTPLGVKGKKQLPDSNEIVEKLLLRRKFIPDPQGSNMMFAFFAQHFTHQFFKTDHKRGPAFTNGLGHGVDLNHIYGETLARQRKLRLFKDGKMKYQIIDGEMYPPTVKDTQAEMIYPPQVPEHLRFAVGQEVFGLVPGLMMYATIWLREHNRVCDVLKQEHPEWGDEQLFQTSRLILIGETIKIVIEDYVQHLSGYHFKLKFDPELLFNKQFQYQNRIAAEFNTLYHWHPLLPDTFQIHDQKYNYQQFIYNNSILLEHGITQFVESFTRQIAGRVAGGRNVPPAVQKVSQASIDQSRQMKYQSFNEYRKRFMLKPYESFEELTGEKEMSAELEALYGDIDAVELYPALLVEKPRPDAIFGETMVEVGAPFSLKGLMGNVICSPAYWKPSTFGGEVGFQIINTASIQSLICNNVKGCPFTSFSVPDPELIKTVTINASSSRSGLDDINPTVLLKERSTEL
As to the kind of experiment: Inhibition of LPS-induced COX2 in human whole blood assessed as reduction in […] levels by radioimmunoassay.

One may read the IC50 as the concentration that inhibits the measured activity by half. Turning to `COc1ccc(-c2noc(CC(=O)O)c2-c2ccc(OC)cc2)cc1` [MOFEZOLAC], in series [1], the IC50 stood at 440 nM. By inhibition is commonly meant the percentage by which the read-out fell short of the control. With `CSc1ccc(-n2nnc(-c3ccccc3)c2C)cc1`, the inhibition result in series [2] is “inactive”. Further, the inhibition in series [3] was 14%. Turning to `COc1ccc(-c2nnn(-c3ccc(OC)cc3)c2C)cc1`, the inhibition in series [2] is 25%. Further, the inhibition result in series [3] is “inactive”. On to `COc1ccc(-n2nnc(-c3ccc(SC)cc3)c2C)cc1`, for which the inhibition result in series [2] and in series [3] was “inactive” each time.

Regarding `COc1ccc(-n2nnc(-c3ccccc3)c2C)cc1`, the inhibition in series [2] stood at 26%; in series [3] it was 35%.

Regarding `Cc1c(-c2ccccc2)nnn1-c1ccc(S(C)(=O)=O)cc1`, the inhibition stood at 21% in series [2] and 20% in series [3]. With `COc1ccc(-n2nnc(-c3ccco3)c2C)cc1`, the inhibition entry in series [2] and in series [3] was “inactive” in each case. `COc1ccc(-n2nc(C(F)(F)F)cc2-c2ccco2)cc1`: the inhibition in series [3] amounted to 28%. Consider `Cc1c(-c2ccccc2)nnn1-c1ccc(Cl)cc1`, for which the inhibition entry in series [2] and in series [3] was “inactive” throughout.

`COc1ccc(-n2nnc(-c3ccc(Cl)o3)c2C)cc1`: in series [2], the inhibition came to 45%. In addition, in series [3], the inhibition result is “inactive”. `COc1ccc(-c2nnn(-c3ccc(S(C)(=O)=O)cc3)c2C)cc1`: the inhibition in series [2] worked out at 55%. Besides, the inhibition entry in series [3] is “inactive”. Regarding `Cc1c(-c2ccco2)nnn1-c1ccc([N+](=O)[O-])cc1`, in series [2], the inhibition result was “inactive”. In series [3], the inhibition came out at 40%. As for `Cc1c(-c2ccccc2)nnn1-c1ccc(F)cc1`, the inhibition entry in series [2] and in series [3] was “inactive” each time.

Consider `COc1ccc(-n2nnc(-c3ccc(N)cc3)c2C)cc1`, for which the Activity result in the series on SK-OV-3 and in the series on MCF7 was “Non-toxic” in each case. In addition, in series [2], the inhibition came to 100%. Also, the inhibition entry in series [3] was “inactive”. With `Cc1c(-c2ccccc2)nnn1-c1ccc(O)cc1`, in series [2], the inhibition entry is “inactive”. Moreover, the inhibition in series [3] was 26%. Consider `Cc1c(-c2ccccc2)nnn1-c1ccc(N)cc1`, for which the Activity result in the series on SK-OV-3 and in the series with MCF7 was “Non-toxic” throughout. Also, the inhibition in series [2] was 56%. In addition, the inhibition entry in series [3] is “inactive”. In the case of `COC(=O)Cc1onc(-c2ccc(Cl)o2)c1-c1ccccc1`, the inhibition in series [2] was 7%. In the case of `COc1ccc(-n2nnc(-c3ccc(S(C)(=O)=O)cc3)c2C)cc1`, the inhibition in series [2] was 20%. The inhibition result in series [3] is “inactive”. Take `Cc1c(-c2ccccc2)nnn1-c1ccc([N+](=O)[O-])cc1`: the inhibition result in series [2] and in series [3] was “inactive” in each case. With `COc1ccc(-c2nnn(-c3ccc(SC)cc3)c2C)cc1`, the inhibition entry in series [2] and in series [3] was “inactive” in each case. Regarding `Cc1onc(-c2ccc(Cl)o2)c1-c1ccccc1`, the concentration for half-maximal inhibition (IC50) in series [4] was more than 100000 nM. Also, the inhibition in series [2] came to 89%. Take `N#CCc1onc(-c2ccc(Cl)o2)c1-c1ccccc1`: the inhibition in series [2] came to 11%. In the case of `Clc1ccc(-c2noc(CBr)c2-c2ccccc2)o1`, the inhibition in series [2] was found to be 37%. Take `COc1ccc(-n2nnc(-c3ccc([N+](=O)[O-])cc3)c2C)cc1`: in series [2], the inhibition turned out to be 20%. Further, the inhibition entry in series [3] was “inactive”.
